Results from ChEMBL document CHEMBL3102806, “1,2,4-Triazole/oxime hybrids as new strategy for nitric oxide donors: Synthesis, anti-inflammatory, ulceroginicity and antiproliferative activities” (Eur J Med Chem, 2014).

How the values were obtained:
Rattus norvegicus [1] = assay: Antiinflammatory activity in albino rat assessed as inhibition of carrageenan-induced paw edema at 0.28 mmol/kg, po administered 30 mins prior to carrageenan-challenge measured after 1 hr relative to control; type: functional
Method in brief: (§1)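 Male albino rats in groups of four were fasted 24 h with water allowed. Dosing was oral at 0.28 mmol/kg, suspended in 0.5% w/v CMC; controls got CMC alone. After 30 min, 0.1 ml of 1% carrageenan in saline went subplantar into the right hind paw and saline into the left. Paw thickness was read by caliper before and at 1–5 h. % inhibition = [(VR−VL)control−(VR−VL)treated]/(VR−VL)control ×100. Mean ± SEM, n = 4, one-way ANOVA vs control.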

Rattus norvegicus [2] = assay: Antiinflammatory activity in albino rat assessed as inhibition of carrageenan-induced paw edema at 0.28 mmol/kg, po administered 30 mins prior to carrageenan-challenge measured after 3 hrs relative to control; type: functional; method in brief: as §1
Rattus norvegicus [3] = assay: Antiinflammatory activity in albino rat assessed as inhibition of carrageenan-induced paw edema at 0.28 mmol/kg, po administered 30 mins prior to carrageenan-challenge measured after 2 hrs relative to control; type: functional; method in brief: as §1
Rattus norvegicus [4] = assay: Gastrointestinal toxicity in albino rat carrageenan-induced paw edema model assessed as decrease in thickness of gastric mucosa with marked loss of mucosal membrane at areas of ulceration at 0.28 mmol/kg, po by hematoxylin and eosin staining-based light microscopic analysis; type: organism-based; details: in vivo
Method in brief: (§2)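 Rats were dosed orally at 0.28 mmol/kg, suspended in 0.5% aqueous CMC; vehicle-only animals served as controls. After ulcer scoring, stomach sections were stained with haematoxylin and eosin: acid-alcohol differentiation, then 1% eosin for 10 min. Sections were dehydrated, cleared in xylene, mounted and examined by light microscopy.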

Rattus norvegicus [5] = assay: Antiinflammatory activity in albino rat assessed as inhibition of carrageenan-induced paw edema at 0.28 mmol/kg, po administered 30 mins prior to carrageenan-challenge measured after 5 hrs relative to control; type: functional; method in brief: as §1
Rattus norvegicus [6] = assay: Ulcerogenic activity in albino rat carrageenan-induced paw edema model assessed as ulcer index at 0.28 mmol/kg, po (reference value: 0.60 +/- 0.05); type: toxicity, organism-based; details: in vivo
Method in brief: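 Rats given the compound orally at 0.28 mmol/kg, suspended in 0.5% aqueous CMC; vehicle-only control, n = 4 per group. Gastric ulcers graded by area: I (<1 mm²), II (1–3 mm²), III (>3 mm²). Ulcer index = 1×(level I count) + 2×(level II) + 3×(level III). Mean ± SEM, one-way ANOVA versus control.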

Rattus norvegicus [7] = assay: Gastrointestinal toxicity in albino rat carrageenan-induced paw edema model assessed as loss of morphology of glandular structures at 0.28 mmol/kg, po by hematoxylin and eosin staining-based light microscopic analysis; type: organism-based; details: in vivo; method in brief: as §2
Rattus norvegicus [8] = assay: Antiinflammatory activity in albino rat assessed as inhibition of carrageenan-induced paw edema at 0.28 mmol/kg, po administered 30 mins prior to carrageenan-challenge measured after 4 hrs relative to control; type: functional; method in brief: as §1
[9] = Induction of nitric oxide release in HCl buffer at 10^-4 M at pH 1 after 1 hr by Griess colorimetric method in presence of N-acetylcysteine; type: physicochemical; details: pH 1, 1 h, 100 µM
Method in brief: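 Same Griess nitrite procedure at 10^-4 M final drug with N-acetylcysteine at 37 °C, but with 0.1 N HCl (pH 1) in place of the pH 7.4 phosphate buffer. Absorbance at 546 nm against a sodium nitrite calibration curve.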

[10] = Induction of nitric oxide release in phosphate buffer at 10^-4 M at pH 7.4 after 3 hrs by Griess colorimetric method in presence of N-acetylcysteine; type: physicochemical; details: pH 7.4, 3 h, 100 µM
Method in brief: (§3)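 Final drug concentration 10^-4 M, added from DMF into 1:1 50 mM phosphate buffer (pH 7.4)/MeOH containing 5 × 10^-4 M N-acetylcysteine, at 37 °C. Nitrite read with Griess reagent after 10 min at room temperature, absorbance at 546 nm. Calibration with sodium nitrite standards (10–80 nmol/ml). Reported as mol NO per mol, n = 4 reaction mixtures.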

[11] = Induction of nitric oxide release in phosphate buffer at 10^-4 M at pH 7.4 after 1 hr by Griess colorimetric method in presence of N-acetylcysteine; type: physicochemical; details: pH 7.4, 1 h, 100 µM; method in brief: as §3
[12] = Induction of nitric oxide release in phosphate buffer at 10^-4 M at pH 7.4 after 6 hrs by Griess colorimetric method in presence of N-acetylcysteine; type: physicochemical; details: pH 7.4, 6 h, 100 µM; method in brief: as §3
[13] = Induction of nitric oxide release in phosphate buffer at 10^-4 M at pH 7.4 after 4 hrs by Griess colorimetric method in presence of N-acetylcysteine; type: physicochemical; details: pH 7.4, 4 h, 100 µM; method in brief: as §3
Rattus norvegicus [14] = assay: Gastrointestinal toxicity in albino rat carrageenan-induced paw edema model assessed as capillary vasodilatation of lamina propria associated with accumulation of edema fluid at 0.28 mmol/kg, po by hematoxylin and eosin staining-based light microscopic analysis; type: organism-based; details: in vivo; method in brief: as §2
[15] = Induction of nitric oxide release in phosphate buffer at 10^-4 M at pH 7.4 after 5 hrs by Griess colorimetric method in presence of N-acetylcysteine; type: physicochemical; details: pH 7.4, 5 h, 100 µM; method in brief: as §3
Rattus norvegicus [16] = assay: Gastrointestinal toxicity in albino rat carrageenan-induced paw edema model assessed as severe atrophic gastritis and gland atrophy at 0.28 mmol/kg, po by hematoxylin and eosin staining-based light microscopic analysis; type: organism-based; details: in vivo; method in brief: as §2
Rattus norvegicus [17] = assay: Gastrointestinal toxicity in albino rat carrageenan-induced paw edema model assessed as acute inflammatory cell infiltrating its whole thickness at 0.28 mmol/kg, po by hematoxylin and eosin staining-based light microscopic analysis; type: organism-based; details: in vivo; method in brief: as §2
[18] = Induction of nitric oxide release in phosphate buffer at 10^-4 M at pH 7.4 after 2 hrs by Griess colorimetric method in presence of N-acetylcysteine; type: physicochemical; details: pH 7.4, 2 h, 100 µM; method in brief: as §3
Rattus norvegicus [19] = assay: Gastrointestinal toxicity in albino rat carrageenan-induced paw edema model assessed as appearance of ulcer at 0.28 mmol/kg, po by hematoxylin and eosin staining-based light microscopic analysis; type: organism-based; details: in vivo; method in brief: as §2
Rattus norvegicus [20] = assay: Gastrointestinal toxicity in albino rat carrageenan-induced paw edema model assessed as destruction of surface epithelium and epithelial lining of gastric pits at 0.28 mmol/kg, po by hematoxylin and eosin staining-based light microscopic analysis; type: organism-based, Stomach; details: in vivo; method in brief: as §2
Rattus norvegicus [21] = assay: Gastrointestinal toxicity in albino rat carrageenan-induced paw edema model assessed as apoptotic glandular epithelial cells at 0.28 mmol/kg, po by hematoxylin and eosin staining-based light microscopic analysis; type: organism-based, Epithelial cell; details: in vivo; method in brief: as §2

| Activity [9] | Activity [10] [mol/mol] | Activity [11] [mol/mol] | Activity [12] [mol/mol] | Activity [13] [mol/mol] | Activity [15] [mol/mol] | Activity [18] [mol/mol] | SMILES | inhibition in vivo at 280 µmol/kg (Rattus norvegicus [1]) [%] | inhibition in vivo at 280 µmol/kg (Rattus norvegicus [2]) [%] | inhibition in vivo at 280 µmol/kg (Rattus norvegicus [3]) [%] | Activity (Rattus norvegicus [4]) | inhibition in vivo at 280 µmol/kg (Rattus norvegicus [5]) [%] | UI (Rattus norvegicus [6]) | inhibition in vivo at 280 µmol/kg (Rattus norvegicus [8]) [%] | Activity (Rattus norvegicus [14]) | Activity (Rattus norvegicus [16]) | Activity (Rattus norvegicus [17]) | other results |
| --- | --- | --- | --- | --- | --- | --- | --- | --- | --- | --- | --- | --- | --- | --- | --- | --- | --- | --- |
|  |  |  |  |  |  |  | C=CCn1c(SCC(=O)Nc2ccc(C(C)=O)cc2)nnc1-c1ccc(OC)c(OC)c1 | 56 | 58 | 57 | Toxic | 64 | 2.45 | 70 |  |  |  | Activity (Rattus norvegicus [7]): Toxic |
| Not Active | 0.32 | 0.13 | 0.26 | 0.35 | 0.27 | 0.16 | C=CCn1c(SCC(=O)Nc2ccc(/C(C)=N/O)cc2)nnc1-c1ccc(OC)c(OC)c1 | 53 | 70 | 56 |  | 79 | 0.25 | 79 | Non-toxic | Non-toxic | Non-toxic | Activity (Rattus norvegicus [19]): Non-toxic |
| Not Active | 0.19 | 0.11 | 0.16 | 0.24 | 0.18 | 0.15 | C=CCn1c(SCC(=O)Nc2ccc(/C(C)=N/O)cc2)nnc1-c1cc(OC)c(OC)c(OC)c1 | 49 | 62 | 53 |  | 64 | 0.75 | 72 |  |  |  |  |
|  |  |  |  |  |  |  | COc1ccc2c(c1)c(CC(=O)O)c(C)n2C(=O)c1ccc(Cl)cc1 [INDOMETHACIN] | 51 | 74 | 67 | Toxic | 87 | 63.34 | 83 | Toxic | Toxic | Toxic | Activity (Rattus norvegicus [20]): Toxic; Activity (Rattus norvegicus [21]): Toxic |
